Test results as given in ChEMBL document CHEMBL1154682, “Discovery of novel benzoxazinones as potent and orally active long chain fatty acid elongase 6 inhibitors” (J Med Chem, 2009).
Each block holds one compound with its values, some of them ahead of it.

Key:
[1] = biological target: T1, Very long chain fatty acid elongase 6 (Homo sapiens, UniProt Q9H5J4); assay: Inhibition of human ELOVL6 expressed in Pichia pastoris using palmitoyl-CoA by long chain fatty acyl-CoA elongation assay
T1 sequence (Q9H5J4 whole entry): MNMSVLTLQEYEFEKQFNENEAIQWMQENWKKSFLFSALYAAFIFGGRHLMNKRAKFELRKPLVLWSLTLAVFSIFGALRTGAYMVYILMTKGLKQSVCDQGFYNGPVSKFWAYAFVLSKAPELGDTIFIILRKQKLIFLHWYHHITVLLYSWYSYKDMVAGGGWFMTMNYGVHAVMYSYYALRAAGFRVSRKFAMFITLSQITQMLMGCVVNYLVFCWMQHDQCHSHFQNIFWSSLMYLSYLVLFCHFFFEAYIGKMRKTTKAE
How it was run: (§1)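 Microsomes (3 μg) from Pichia pastoris SMD1168 expressing FLAG-tagged human or mouse ELOVL6 were incubated 1 h at 37 °C in 100 mM potassium phosphate pH 6.5 with 40 μM palmitoyl-CoA, 20 μM malonyl-CoA plus [14C]-malonyl-CoA, 500 μM NADPH, 200 μM BSA and 1 μM rotenone. DMSO was 1.0% final. After HCl hydrolysis, filter-retained 14C was counted. IC50 came from nonlinear regression on % of control.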

[2] = Unbound fraction in C57BL/6N mouse plasma; type: ADME, cell-free
How it was run: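 Equilibrium dialysis was run with C57BL/6N mouse plasma adjusted to pH 7.4 and spiked with 1 μM compound, dialysed against PBS for 6 h at 37 °C. Both sides were analysed by LC-MS/MS. Unbound fraction = Cf/Cp × 100. Mean of n = 3.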

[3] = biological target: T2, Very long chain fatty acid elongase 6 (Mus musculus, UniProt Q920L5); assay: Inhibition of mouse ELOVL6 expressed in Pichia pastoris using palmitoyl-CoA by long chain fatty acyl-CoA elongation assay; how it was run: as §1
T2 sequence (Q920L5 whole entry): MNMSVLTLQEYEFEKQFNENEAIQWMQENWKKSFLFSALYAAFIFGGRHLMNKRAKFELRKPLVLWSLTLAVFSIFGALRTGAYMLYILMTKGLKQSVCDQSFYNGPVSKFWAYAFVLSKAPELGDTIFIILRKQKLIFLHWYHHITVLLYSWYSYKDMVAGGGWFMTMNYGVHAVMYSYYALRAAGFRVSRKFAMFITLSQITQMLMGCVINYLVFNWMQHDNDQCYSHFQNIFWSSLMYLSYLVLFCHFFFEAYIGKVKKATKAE

[4] = biological target: T2, Very long chain fatty acid elongase 6; assay: Inhibition of ELOVL6 in mouse H2.35 cells assessed as elongation index; type: cell-based
How it was run: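 Subconfluent mouse hepatoma H2.35 cells were kept at 33 °C in DMEM with 200 nM dexamethasone and 4% FBS. Lipids were hydrolysed in NaOH at 70 °C, and fatty acids extracted and quantified by radio-HPLC. Elongation index = (C18:0 + C18:1) / (C16:0 + C16:1).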

IC50 [1]: 2260 nM
Compound: CCC1(COC(=O)Nc2ccc(F)cc2)OC(=O)Nc2ccc(Cl)cc21 (centres undefined)

IC50 [1]: 5030 nM
Compound: CC(C)C1(COC(=O)Nc2ccc(F)cc2)OC(=O)Nc2ccc(Cl)cc21 (centres undefined)

IC50 [1]: 142 nM
Compound: O=C(Nc1ccc(F)cc1)OCC1(C(F)(F)F)OC(=O)Nc2ccc(Cl)cc21 (centres undefined)

fraction unbound [2]: 0.005
IC50 [3]: 31 nM
IC50 [4]: 377 nM
Compound: O=C(NCC1(C(F)(F)F)OC(=O)Nc2ccc(Cl)cc21)Nc1ccc(F)cc1 (single isomer, unassigned; (-))

Further lines, the compound ahead of its results:

Compound: CC1(COC(=O)Nc2ccc(F)cc2)OC(=O)Nc2ccc(Cl)cc21 (centres undefined)
IC50 [1]: 1360 nM

Compound: O=C1Nc2ccc(Cl)cc2C(CNC(=O)c2ccc(F)cc2)(C(F)(F)F)O1 (centres undefined)
fraction unbound [2]: 0.053

Compound: O=C(Nc1ccc(F)cc1)OCC1(C2CC2)OC(=O)Nc2ccc(Cl)cc21 (centres undefined)
IC50 [1]: 1410 nM
